# Source: ChEMBL document CHEMBL1275351, “Novel spirotetracyclic zwitterionic dual H(1)/5-HT(2A) receptor antagonists for the treatment of sleep disorders” (J Med Chem, 2010)
# Key:
# [1] = target: Histamine H1 receptor (Homo sapiens, UniProt P35367); assay: Antagonist activity against human histamine H1 receptor expressed in CHO cells by FLIPR assay; assay type: functional, cell-based
# [2] = target: 5-hydroxytryptamine receptor 2A (Homo sapiens, UniProt P28223); assay: Antagonist activity at human 5HT2A receptor expressed in HEK cells assessed as inhibition of intracellular calcium accumulation by aequorin assay; assay type: functional, cell-based, HEK293
# [3] = target: 5-hydroxytryptamine receptor 2B (Homo sapiens, UniProt P41595); assay: Antagonist activity at human 5HT2B receptor expressed in human SH-SY5Y cells by FLIPR assay
# [4] = target: T1, 5-hydroxytryptamine receptor 2C (Homo sapiens, UniProt P28335); assay: Antagonist activity at human 5HT2C receptor expressed in human SH-SY5Y cells by FLIPR assay; assay type: functional, cell-based
# T1 sequence (P28335 whole entry): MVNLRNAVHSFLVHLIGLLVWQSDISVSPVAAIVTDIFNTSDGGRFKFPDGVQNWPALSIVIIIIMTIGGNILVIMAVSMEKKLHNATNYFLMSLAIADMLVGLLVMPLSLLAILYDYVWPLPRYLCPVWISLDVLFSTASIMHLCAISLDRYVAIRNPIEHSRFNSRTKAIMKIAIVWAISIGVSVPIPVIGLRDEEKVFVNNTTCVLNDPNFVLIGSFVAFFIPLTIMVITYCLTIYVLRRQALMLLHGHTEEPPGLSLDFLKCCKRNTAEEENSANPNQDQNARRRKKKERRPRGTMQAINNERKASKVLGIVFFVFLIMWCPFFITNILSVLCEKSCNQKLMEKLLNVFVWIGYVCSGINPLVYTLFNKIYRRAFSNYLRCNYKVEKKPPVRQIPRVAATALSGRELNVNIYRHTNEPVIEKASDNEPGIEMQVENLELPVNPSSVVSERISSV
# [5] = target: Voltage-gated inwardly rectifying potassium channel KCNH2 (Homo sapiens, UniProt Q12809); assay: Displacement of [3H]dofetilide from human ERG by scintillation proximity assay
# [6] = target: Histamine H1 receptor (Rattus norvegicus, UniProt P31390); assay: Displacement of [3H]pyrilamine from histamine H1 receptor in Sprague-Dawley rat cortical membrane by liquid scintillation counting
# Outline: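 Cerebral cortex membranes from male Sprague-Dawley rats (200-250 g), 150 μg/well. Incubated with 0.6 nM [3H]pyrilamine in 50 mM HEPES, pH 7.4, for 2 h at room temperature. Filtered on PEI-soaked GF/B and counted by scintillation. Nonspecific binding with 10 μM cetirizine. Ki by Cheng-Prusoff; mean of two experiments in duplicate.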
# [7] = target: 5-hydroxytryptamine receptor 2A (Rattus norvegicus, UniProt P14842); assay: Displacement of [3H]ketanserin from 5HT2A receptor in Sprague-Dawley rat cortical membrane by liquid scintillation counting
# Outline: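 Cerebral cortex membranes from male Sprague-Dawley rats (200-250 g), 50 μg/well. Incubated with 1 nM [3H]ketanserin in 50 mM Tris-HCl, 10 mM MgCl2, pH 7.4, for 1 h at 37 °C with shaking. Filtered on PEI-soaked GF/B and counted by scintillation. Nonspecific binding with 10 μM mianserin. Ki by Cheng-Prusoff; mean of two experiments in duplicate.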
# [8] = target: T2, Cytochrome P450 1A2 (Homo sapiens, UniProt P05177); assay: Inhibition of human CYP1A2 transfected in bactosome expression system by spectrofluorimetry; assay type: ADME
# T2 sequence (P05177 whole entry): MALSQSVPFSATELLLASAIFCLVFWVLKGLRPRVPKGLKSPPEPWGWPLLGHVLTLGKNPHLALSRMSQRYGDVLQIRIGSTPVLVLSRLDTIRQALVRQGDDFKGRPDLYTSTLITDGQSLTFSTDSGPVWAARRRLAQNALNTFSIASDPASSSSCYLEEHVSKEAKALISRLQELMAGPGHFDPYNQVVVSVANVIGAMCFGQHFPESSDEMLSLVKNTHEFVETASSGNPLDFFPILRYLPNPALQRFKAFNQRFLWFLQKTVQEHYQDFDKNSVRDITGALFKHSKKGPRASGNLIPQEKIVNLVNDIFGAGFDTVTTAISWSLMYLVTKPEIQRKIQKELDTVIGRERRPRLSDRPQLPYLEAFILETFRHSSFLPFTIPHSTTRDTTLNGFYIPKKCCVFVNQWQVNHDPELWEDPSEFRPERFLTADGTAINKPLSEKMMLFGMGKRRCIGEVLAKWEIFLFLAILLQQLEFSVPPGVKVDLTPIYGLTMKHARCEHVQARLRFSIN
# Outline: (§1)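 Recombinant human CYP Bactosomes (0.1 mg/mL) in 50 mM phosphate buffer, pH 7.4. Compound at 0.1-10 μM was preincubated with fluorogenic substrate for 10 min at 37 °C, and the reaction was started with an NADPH regenerating system. Metabolite fluorescence was followed for 10 min. Substrates: 1A2 ethoxyresorufin 0.5 μM; 2C9 FCA 50 μM; 2C19 BMC 10 μM; 2D6 MMC 10 μM; 3A4 DEF 1 μM or 7-BQ 25 μM. Run in triplicate.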
# [9] = target: Cytochrome P450 2C9 (Homo sapiens, UniProt P11712); assay: Inhibition of human CYP2C9 transfected in bactosome expression system by spectrofluorimetry; assay type: ADME; outline: as §1
# [10] = target: Cytochrome P450 2C19 (Homo sapiens, UniProt P33261); assay: Inhibition of human CYP2C19 transfected in bactosome expression system by spectrofluorimetry; assay type: ADME; outline: as §1
# [11] = target: Cytochrome P450 2D6 (Homo sapiens, UniProt P10635); assay: Inhibition of human CYP2D6 transfected in bactosome expression system by spectrofluorimetry; assay type: ADME; outline: as §1
# [12] = target: Cytochrome P450 3A4 (Homo sapiens, UniProt P08684); assay: Inhibition of human CYP3A4 transfected in bactosome expression system by spectrofluorimetry; assay type: ADME; outline: as §1
# [13] = Fraction unbound in rat brain; assay type: ADME, tissue-based
# [14] = Fraction unbound in rat blood; assay type: ADME, tissue-based
# [15] = Blood clearance in Sprague-Dawley rat at 0.5 mg/kg, iv and 1 mg/kg, po; assay type: ADME, organism-based; conditions: whole blood
# Outline: (§2)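 Male Sprague-Dawley rats, cassette dosing. Compounds were given as an iv bolus and as an oral suspension. Blood samples were taken at intervals up to 24 h, processed by protein precipitation and analysed by HPLC-MS/MS.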
# [16] = Volume of distribution at steady state in Sprague-Dawley rat at 0.5 mg/kg, iv and 1 mg/kg, po; assay type: ADME, organism-based; conditions: in vivo, read-out: Vdss; outline: as §2
# [17] = Half life in Sprague-Dawley rat at 0.5 mg/kg, iv and 1 mg/kg, po; assay type: ADME, organism-based; conditions: in vivo; outline: as §2
# [18] = Oral bioavailability in Sprague-Dawley rat at 1 mg/kg; assay type: ADME, organism-based; conditions: in vivo; outline: as §2
# [19] = Ratio of drug level in brain to blood in Sprague-Dawley rat at 0.5 mg/kg, iv and 1 mg/kg, po; assay type: ADME, organism-based; conditions: read-out: BBR
# Outline: (§3)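 Male Sprague-Dawley rats, cassette dosing, iv bolus or oral suspension. Blood and brain levels were measured by protein precipitation and HPLC-MS/MS. Brain:blood ratio was taken from AUC0-8h after oral dosing, or at 1 h after iv dosing for one compound.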
# [20] = Blood clearance in Sprague-Dawley rat at 1 mg/kg, iv and 3 mg/kg, po; assay type: ADME, organism-based; conditions: whole blood; outline: as §2
# [21] = Volume of distribution at steady state in Sprague-Dawley rat at 1 mg/kg, iv and 3 mg/kg, po; assay type: ADME, organism-based; conditions: in vivo, read-out: Vdss; outline: as §2
# [22] = Half life in Sprague-Dawley rat at 1 mg/kg, iv and 3 mg/kg, po; assay type: ADME, organism-based; conditions: in vivo; outline: as §2
# [23] = Oral bioavailability in Sprague-Dawley rat at 3 mg/kg; assay type: ADME, organism-based; conditions: in vivo; outline: as §2
# [24] = Ratio of drug level in brain to blood in Sprague-Dawley rat at 1 mg/kg, iv and 3 mg/kg, po; assay type: ADME, organism-based; conditions: read-out: BBR; outline: as §3
# [25] = Selectivity ratio of pKi for human alpha1A adrenergic receptor to pKi for human Alpha-1B adrenergic receptor
# Sequence of 5-hydroxytryptamine receptor 2A (Homo sapiens, UniProt P28223) (P28223 whole entry): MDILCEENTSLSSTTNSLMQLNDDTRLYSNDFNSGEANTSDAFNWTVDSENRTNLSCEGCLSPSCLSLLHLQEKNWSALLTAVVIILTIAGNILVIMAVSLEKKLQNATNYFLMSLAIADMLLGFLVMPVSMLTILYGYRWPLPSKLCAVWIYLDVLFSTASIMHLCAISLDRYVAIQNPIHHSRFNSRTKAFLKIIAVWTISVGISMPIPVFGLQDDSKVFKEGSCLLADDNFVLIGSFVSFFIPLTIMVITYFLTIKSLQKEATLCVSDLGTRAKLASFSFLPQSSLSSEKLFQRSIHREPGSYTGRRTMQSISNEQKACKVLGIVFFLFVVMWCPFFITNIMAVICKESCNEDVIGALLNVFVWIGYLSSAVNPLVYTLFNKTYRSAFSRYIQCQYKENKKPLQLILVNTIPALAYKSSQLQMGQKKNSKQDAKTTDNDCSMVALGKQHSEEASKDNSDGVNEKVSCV
# Sequence of Histamine H1 receptor (Homo sapiens, UniProt P35367) (P35367 whole entry): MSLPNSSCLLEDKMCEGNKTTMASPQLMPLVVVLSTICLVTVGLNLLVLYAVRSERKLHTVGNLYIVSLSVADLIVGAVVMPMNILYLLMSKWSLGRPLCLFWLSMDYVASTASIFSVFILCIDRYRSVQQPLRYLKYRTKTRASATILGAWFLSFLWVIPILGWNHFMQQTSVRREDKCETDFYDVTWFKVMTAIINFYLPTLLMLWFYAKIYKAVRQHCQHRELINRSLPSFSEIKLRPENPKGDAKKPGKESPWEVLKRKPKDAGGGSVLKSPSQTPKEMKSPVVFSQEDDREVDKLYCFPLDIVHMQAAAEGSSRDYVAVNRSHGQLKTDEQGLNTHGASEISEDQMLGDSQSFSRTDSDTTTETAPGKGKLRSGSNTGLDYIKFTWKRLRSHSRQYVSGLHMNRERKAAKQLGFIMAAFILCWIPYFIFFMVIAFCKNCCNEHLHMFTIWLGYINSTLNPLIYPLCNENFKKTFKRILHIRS
# Sequence of 5-hydroxytryptamine receptor 2B (P41595 whole entry): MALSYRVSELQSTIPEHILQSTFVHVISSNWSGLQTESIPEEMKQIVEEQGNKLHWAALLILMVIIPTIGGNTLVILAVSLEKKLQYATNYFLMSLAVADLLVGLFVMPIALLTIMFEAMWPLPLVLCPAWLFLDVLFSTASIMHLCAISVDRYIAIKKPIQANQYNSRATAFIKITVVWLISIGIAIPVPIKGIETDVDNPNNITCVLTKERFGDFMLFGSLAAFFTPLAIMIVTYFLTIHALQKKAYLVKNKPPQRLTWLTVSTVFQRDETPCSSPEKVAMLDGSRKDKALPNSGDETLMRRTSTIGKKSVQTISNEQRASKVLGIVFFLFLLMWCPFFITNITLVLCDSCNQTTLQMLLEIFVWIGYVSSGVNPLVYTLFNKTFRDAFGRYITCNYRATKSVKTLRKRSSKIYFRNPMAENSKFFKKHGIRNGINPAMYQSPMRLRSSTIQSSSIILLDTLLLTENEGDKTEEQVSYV
# Sequence of Voltage-gated inwardly rectifying potassium channel KCNH2 (Q12809 whole entry): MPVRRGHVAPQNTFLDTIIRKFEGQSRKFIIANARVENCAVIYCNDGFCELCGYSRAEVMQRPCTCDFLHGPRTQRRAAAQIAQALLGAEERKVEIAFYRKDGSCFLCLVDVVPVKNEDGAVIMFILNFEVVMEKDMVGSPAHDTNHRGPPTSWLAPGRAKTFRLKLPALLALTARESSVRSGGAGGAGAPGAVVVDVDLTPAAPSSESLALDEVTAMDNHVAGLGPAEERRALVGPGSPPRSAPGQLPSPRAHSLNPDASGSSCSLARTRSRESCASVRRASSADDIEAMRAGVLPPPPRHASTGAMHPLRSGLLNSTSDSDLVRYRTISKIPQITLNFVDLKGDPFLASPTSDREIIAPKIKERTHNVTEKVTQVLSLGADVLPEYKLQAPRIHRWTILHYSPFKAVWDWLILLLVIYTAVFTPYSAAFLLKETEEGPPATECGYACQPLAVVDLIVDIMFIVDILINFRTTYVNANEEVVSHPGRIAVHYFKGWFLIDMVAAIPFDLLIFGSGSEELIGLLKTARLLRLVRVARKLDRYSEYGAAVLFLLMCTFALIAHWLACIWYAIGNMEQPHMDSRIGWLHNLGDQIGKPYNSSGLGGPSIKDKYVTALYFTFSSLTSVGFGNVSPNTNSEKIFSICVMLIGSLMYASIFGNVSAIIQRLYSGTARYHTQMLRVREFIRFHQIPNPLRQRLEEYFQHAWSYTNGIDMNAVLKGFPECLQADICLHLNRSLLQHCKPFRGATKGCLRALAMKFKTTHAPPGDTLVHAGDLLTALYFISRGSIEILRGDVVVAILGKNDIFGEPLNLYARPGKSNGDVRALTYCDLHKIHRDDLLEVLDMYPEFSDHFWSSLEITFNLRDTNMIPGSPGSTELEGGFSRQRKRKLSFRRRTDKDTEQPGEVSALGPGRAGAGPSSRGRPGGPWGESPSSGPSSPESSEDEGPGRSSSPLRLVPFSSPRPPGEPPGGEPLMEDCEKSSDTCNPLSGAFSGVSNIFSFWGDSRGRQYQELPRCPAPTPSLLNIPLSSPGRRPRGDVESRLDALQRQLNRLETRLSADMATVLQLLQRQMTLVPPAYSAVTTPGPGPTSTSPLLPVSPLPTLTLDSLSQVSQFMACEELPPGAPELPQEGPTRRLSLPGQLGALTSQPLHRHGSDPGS
# Sequence of Cytochrome P450 3A4 (P08684 whole entry): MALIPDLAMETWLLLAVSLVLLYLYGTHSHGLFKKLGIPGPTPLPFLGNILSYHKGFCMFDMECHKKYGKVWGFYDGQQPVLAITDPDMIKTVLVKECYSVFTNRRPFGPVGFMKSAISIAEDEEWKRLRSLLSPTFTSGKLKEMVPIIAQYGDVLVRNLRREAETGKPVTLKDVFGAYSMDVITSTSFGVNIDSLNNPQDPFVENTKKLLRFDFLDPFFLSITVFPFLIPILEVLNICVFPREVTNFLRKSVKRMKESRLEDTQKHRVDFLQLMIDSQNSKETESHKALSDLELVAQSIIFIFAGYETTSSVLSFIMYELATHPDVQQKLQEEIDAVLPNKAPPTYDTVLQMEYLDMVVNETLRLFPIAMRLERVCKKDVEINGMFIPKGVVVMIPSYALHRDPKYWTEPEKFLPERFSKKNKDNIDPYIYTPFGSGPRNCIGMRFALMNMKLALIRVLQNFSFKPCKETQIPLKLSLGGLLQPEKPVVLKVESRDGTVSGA
# Sequence of Cytochrome P450 2C9 (P11712 whole entry): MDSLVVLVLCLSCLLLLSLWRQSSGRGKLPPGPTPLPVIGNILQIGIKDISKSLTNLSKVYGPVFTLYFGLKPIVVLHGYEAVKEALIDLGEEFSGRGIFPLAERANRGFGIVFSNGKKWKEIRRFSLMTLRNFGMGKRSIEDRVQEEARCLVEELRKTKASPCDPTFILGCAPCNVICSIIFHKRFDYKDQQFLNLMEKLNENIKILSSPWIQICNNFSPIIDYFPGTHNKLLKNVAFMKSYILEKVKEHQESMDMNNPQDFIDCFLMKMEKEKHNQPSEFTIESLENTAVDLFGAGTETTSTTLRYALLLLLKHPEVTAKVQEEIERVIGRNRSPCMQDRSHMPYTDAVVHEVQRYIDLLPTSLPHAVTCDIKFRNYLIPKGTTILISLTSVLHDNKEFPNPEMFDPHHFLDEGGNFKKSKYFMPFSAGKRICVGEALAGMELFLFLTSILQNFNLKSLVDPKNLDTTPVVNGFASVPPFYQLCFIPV
# Sequence of 5-hydroxytryptamine receptor 2A (Rattus norvegicus, UniProt P14842) (P14842 whole entry): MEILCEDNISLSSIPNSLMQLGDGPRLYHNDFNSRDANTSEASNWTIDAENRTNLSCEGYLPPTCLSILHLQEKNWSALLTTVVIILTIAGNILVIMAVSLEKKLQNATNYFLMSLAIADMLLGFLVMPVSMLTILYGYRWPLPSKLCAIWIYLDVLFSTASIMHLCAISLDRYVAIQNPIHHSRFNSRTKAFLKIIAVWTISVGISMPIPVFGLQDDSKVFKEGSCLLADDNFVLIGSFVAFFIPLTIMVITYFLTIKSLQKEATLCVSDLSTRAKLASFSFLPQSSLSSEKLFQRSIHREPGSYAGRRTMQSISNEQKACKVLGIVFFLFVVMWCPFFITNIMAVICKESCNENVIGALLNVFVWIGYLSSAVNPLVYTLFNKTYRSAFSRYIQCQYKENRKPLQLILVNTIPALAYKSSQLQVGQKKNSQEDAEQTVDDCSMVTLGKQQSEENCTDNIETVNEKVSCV
# Sequence of Cytochrome P450 2D6 (P10635 whole entry): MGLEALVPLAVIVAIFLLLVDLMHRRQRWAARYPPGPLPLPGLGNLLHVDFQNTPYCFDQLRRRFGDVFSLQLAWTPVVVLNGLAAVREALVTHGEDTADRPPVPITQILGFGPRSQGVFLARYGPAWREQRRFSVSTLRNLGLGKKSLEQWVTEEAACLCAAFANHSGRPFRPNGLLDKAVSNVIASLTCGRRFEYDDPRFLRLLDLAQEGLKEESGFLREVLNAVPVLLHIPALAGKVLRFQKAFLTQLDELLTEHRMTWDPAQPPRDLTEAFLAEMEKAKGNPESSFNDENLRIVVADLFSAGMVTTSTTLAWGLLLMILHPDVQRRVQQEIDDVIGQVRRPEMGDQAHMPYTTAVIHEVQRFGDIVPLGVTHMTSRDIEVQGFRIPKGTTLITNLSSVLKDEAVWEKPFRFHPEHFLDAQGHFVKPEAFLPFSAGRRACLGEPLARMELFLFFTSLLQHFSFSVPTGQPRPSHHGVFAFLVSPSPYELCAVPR
Structure (SMILES),Ki [1],Ki [2],Ki [3],Ki [4],IC50 [5],Ki [6],Ki [7],IC50 [8],IC50 [9],IC50 [10],IC50 [11],IC50 [12],fraction unbound [13],fraction unbound [14],other results
O=C(O)[C@]12C[C@H]1CN(C1CC[C@]3(Cc4ccccc4Cc4ccccc43)C1)C2 (stereo partly drawn),31.6 nM,31.6 nM,398 nM,63.1 nM,> 39800 nM,5.37 nM,69.2 nM,> 10000 nM,> 10000 nM,> 10000 nM,> 10000 nM,> 10000 nM,0.023,0.08,clearance [15]: 5 mL/min/kg; Vd [16]: 2.4 L/kg; half-life [17]: 5.3 h; bioavailability [18]: 62%; Kp [19]: 2.2
O=C(O)C1(F)CCN(C2CC[C@]3(Cc4ccccc4Cc4ccccc43)C2)CC1 (stereo partly drawn),39.8 nM,50.1 nM,> 2000 nM,1000 nM,> 39800 nM,12.3 nM,355 nM,> 10000 nM,> 10000 nM,> 10000 nM,> 10000 nM,> 10000 nM,0.02,0.084,clearance [20]: 61 mL/min/kg; Vd [21]: 3.8 L/kg; half-life [22]: 1.2 h; bioavailability [23]: 22%; Kp [24]: 0.1
CN(C)C1CC[C@]2(Cc3ccccc3Cc3ccccc32)C1 (stereo partly drawn),3.98 nM,12.6 nM,15.8 nM,7.94 nM,–,–,–,–,–,–,–,–,–,–,pKi [25]: < 6
